iPSC survival up: hiPSC single-cell survival enhancement; ATPlite luminescence; 100% = ROCK inhibitor wells, 0% = DMSO; survival enhancement, % at 20 µM; 360,000 tested, 0.044% active; in the data active = survival enhancement above about 18%;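 also: cells exposed to compounds for 16 hours before the ATP read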
Tb MetRS inh: Trypanosoma brucei MetRS inhibition; purified T. brucei MetRS, ATP depletion, Kinase-Glo luminescence; inhibition, % at 11.9 µM; 360,000 tested, 0.4% active; AID 624268;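 active = inhibition above a per-plate cutoff of the control wells' mean inhibition plus 3 SD, cut at about 5.5% in these data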
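assay system = parasite MetRS enzyme | timing = 15 min preincubation, 2 h reaction, all 25 °C | evaluation = percent inhibition relative to median high and low control wells | medium = HEPES buffer containing pyrophosphatase, BSA, spermine, DTT | compound = single dose, 11.9 µM final nominal, 0.9% final DMSO | detection = Kinase-Glo luminescence, ATP depletion format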
Granule exo inh: lytic granule exocytosis inhibition; TALL-104 LAMP-1 surface exposure, flow cytometry; cells stimulated with thapsigargin and PMA; inhibition, % at 10 µM; 360,000 tested, 0.66% active;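 active = inhibition above about 55%, limit read from the data; inconclusive = no clear call, values can overlap the other calls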
MC4R barr agon: human MC4R agonism via beta-arrestin | U2OS MC4R beta-arrestin complementation, luminescence; percent of melanotan II response, DMSO zero | 360,000 tested, 0.98% active | activation, % at 8.9 µM;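 active = activation above a per-plate cutoff, the mean activation of sample wells on that plate plus 3 SD, cut at about 8% in these data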
MC4R antag cAMP: blocks human MC4R cAMP signaling; P32245; MC4R-expressing cells, MTII-stimulated cAMP, LANCE TR-FRET; inhibition, % at 6.5 µM; 360,000 tested, 0.48% active; AID 540295;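 active = inhibition above its plate's cutoff, the mean of tested wells on that plate plus 3 SD, cut at about 29% in these data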
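System: U2OS-MC4R stable cell line; Technique: Eu-cAMP/anti-cAMP TR-FRET, emission 671 nm; Repeats: single well per compound; Also added: Melanotan II; Dosing: one concentration, 6.5 µM nominal; Schedule: 30-min compound, 1-h challenge, 1-h detection, room temperature.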
ABCB6 inh 2: human ABCB6 transporter inhibition | Q9NP58 | K562-ABCB6 porphyrin accumulation, flow cytometry, 1 h; hits give low values | fluorescence ratio to DMSO, % at 10 µM | 360,000 tested, 0.19% active;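 active = fluorescence ratio to DMSO below 75%, the collection mean minus 3 SD; inconclusive = too few cells collected in the well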;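 also: signal is porphyrin accumulated inside mitochondria; lower ratio means ABCB6 inhibition with less porphyrin fluorescence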
Granule exo CP1: blocks lytic granule exocytosis; shares compounds with Granule exo inh; TALL-104 cells, LAMP-1 externalization, flow cytometry; stimulated with PMA plus thapsigargin; inhibition, % at 10 µM; 1,500 tested, 11% active; AID 651954; in the data active = inhibition above about 60%
A number is an active result; i = inactive; ? = inconclusive; nt = no result given. Rows were chosen to be rich in hits. Some 2.6% of all compounds tested hit in one or more screens of this group.

SMILES	iPSC survival up	Tb MetRS inh	Granule exo inh	MC4R barr agon	MC4R antag cAMP	ABCB6 inh 2	Granule exo CP1
CNCc1nc2ccccc2[nH]1	i	i	i	i	i	i	nt
CC(C)Nc1nc(NCCOc2ccccc2Cl)c2sc(-c3ccccc3)cc2n1	i	i	58	i	i	i	i
COc1ccc(NC(=S)N(CCCN2CCCC2)Cc2cccn2Cc2ccc(Cl)cc2)cc1Cl	i	i	69	i	i	i	i
COc1ccc(C(=O)N(CCc2ccccc2)Cc2ccccc2)c(OC)n1	i	i	i	i	i	i	nt
CN(CCOc1ccccc1)CC(=O)Nc1ccc([N+](=O)[O-])cc1Cl	i	i	73	i	i	i	i
COC(=O)c1cn(C(=O)c2ccc(OC)cc2)c2ccccc12	i	i	70	i	i	i	i
CCCCc1ccc(S(=O)(=O)NC2CCS(=O)(=O)C2)cc1 (centres undefined)	i	i	i	i	i	i	nt
Cc1c(Cl)ccc2c(C(O)CBr)cc(-c3ccccc3)nc12 (centres undefined)	i	i	64	i	i	i	i
COCCn1c(SCCOc2ccccc2)nc2ccccc2c1=O	i	i	67	i	i	i	i
COC1=CC(=O)c2c(ccc3ncnc(N)c23)C1=O	i	i	88	i	i	i	i
COc1ccccc1CC(=O)c1ccc(OCc2ccccc2)cc1	i	i	81	i	i	i	i
CCOc1cc(/C=N/NC(=O)c2ccc(O)cc2)ccc1Oc1nc(Cl)ncc1F	i	i	i	i	i	i	nt
COc1ccc(/C=C/C(=O)N2CCCc3ccccc32)c(OC)c1	i	i	72	i	i	i	i
Cc1ccccc1CC1CCN(CCCNC(=O)Nc2ccccc2)CC1	i	i	63	i	i	i	i
Cc1ccc(C(=O)Cn2c(NCCO)nc3ccccc32)cc1	i	i	i	i	i	i	nt
N#CC1=C(N)Oc2cc(N)ccc2C1c1ccsc1 (centres undefined)	i	i	i	i	i	i	nt
CCCCSCCCNC(=O)c1ccc(CS(=O)(=O)c2ccccc2OC)o1	i	i	94	i	i	i	i
CCOC(=O)[C@]12CCCC=C1N(Cc1ccco1)C(=O)[C@H](CC(=O)N1CCN(C(=O)c3ccco3)CC1)C2	i	i	i	nt	nt	i	nt
CS(=O)(=O)N(CC(=O)Nc1cccc(Cl)c1)c1ccccc1Cl	i	i	85	i	i	i	i
COc1cccc(C(=O)Oc2ccccc2/C=C\C(=O)c2cc3ccccc3o2)c1	i	i	86	i	i	i	i
CCOC(=O)c1cc(-c2cccc([N+](=O)[O-])c2)on1	i	i	66	i	i	i	i
Cc1cccc(C(=O)OCC(=O)c2ccc3c(c2)OCO3)c1O	i	i	i	i	i	i	nt
NC1=NC[C@H](Cc2ccc(O)cc2)N1CC1CCCCC1	i	i	65.4	i	i	i	i
Cc1cc(C)cc(N2C(=O)CC(Sc3ccccc3C(=O)O)C2=O)c1 (centres undefined)	i	i	84	i	i	i	i
O=C(NCCc1cccc(C(F)(F)F)c1)C1CCC(=O)N(Cc2ccc(Cl)cc2)C1 (centres undefined)	i	i	i	i	i	i	nt
SMILES	iPSC survival up	Tb MetRS inh	Granule exo inh	MC4R barr agon	MC4R antag cAMP	ABCB6 inh 2	Granule exo CP1
CCn1c(=O)c2c3c(sc2n2c(SCc4ccc(F)cc4)nnc12)CCCC3	i	i	56	i	i	i	i
COc1cc(CNc2nc(C)c([N+](=O)[O-])c(C)c2C#N)cc(OC)c1OC	i	i	i	i	i	i	nt
COc1cc2c(cc1NC(=O)CSc1nnc(COc3ccc(Cl)cc3)n1C)oc1ccccc12	i	i	60	i	i	i	i
CC(=O)Nc1ccc(/C(C)=N/NC(=O)C2CC2c2ccccc2)cc1 (centres undefined)	i	i	i	i	i	i	nt
O=C(CNC1CCCCC1)Nc1ccc(S(=O)(=O)N2CCCCC2)cc1	i	i	78	i	i	i	i
COc1cc2nc(Nc3ccc(F)cc3)nc(N)c2cc1OC	i	i	65	i	i	i	i
CCn1cc(/C=C(\NC(=O)c2ccc(OC)cc2)C(=O)N2CCOCC2)c2ccccc21	i	i	i	i	i	i	nt
O=c1c2cc(F)ccc2sn1-c1ccccc1	i	i	i	i	i	i	nt
CC1COCC(C)N1C1=C(Cl)C(=O)c2ccccc2C1=O (centres undefined)	i	i	91	i	i	i	60
COc1ccc(N(CC(=O)NC(C)c2ccccc2)S(=O)(=O)c2ccc(C)cc2)cc1 (centres undefined)	i	i	87	i	i	i	i
Cc1ccc(CN2CCC[C@]3(N[C@H](c4ccccc4)[C@@H]4C(=O)N(C)C(=O)[C@@H]43)C2=O)cc1	i	i	i	i	i	i	nt
CC(=O)c1c(C)[nH]c(C(=O)OCC(=O)N2CC(=O)Nc3ccccc32)c1C	i	i	i	i	i	i	nt
CN(C)CCCn1c(N)c(C#N)c2nc3ccccc3nc21	i	i	i	i	i	i	nt
Cc1cccc(N2C(=O)CC(Sc3ccccc3C(=O)O)C2=O)c1 (centres undefined)	i	i	i	i	i	i	nt
CCCCCCOC(=O)C1=C(C)NC(=O)NC1c1ccc2c(c1)OCO2 (centres undefined)	i	i	i	i	i	i	nt
CCCCn1cnc2c(c(-c3ccccc3)c(-c3ccccc3)n2Cc2ccco2)c1=N	i	i	63.6	i	i	i	i
CC(C)NC(=O)N(C)C[C@H]1Oc2ccc(NC(=O)C3CC3)cc2C(=O)N([C@H](C)CO)C[C@@H]1C	i	i	79	i	i	i	i
Cn1ncc2c(=O)n(/N=C/c3ccccc3)cnc21	i	i	i	i	i	i	nt
CC(C)CCNC(=O)C1CCN(Cc2cccc(OCc3ccccc3)c2)CC1	i	i	68.7	i	i	i	i
CC1CC(C)CN(C(=O)c2ccc(-c3ccc([N+](=O)[O-])cc3)o2)C1 (centres undefined)	i	i	74	i	i	i	i
CC1(C)CC(NC(=O)C2CCC(=O)N(Cc3ccccc3F)C2)CC(C)(C)C1 (centres undefined)	i	i	i	i	i	i	nt
O=C1N=C(N2CCOCC2)S/C1=C/c1ccc(-c2ccccc2Cl)o1	i	i	i	i	i	i	nt
COc1ccc(-c2nc(-c3ccccn3)ncc2S(C)(=O)=O)cc1	i	i	i	i	i	i	nt

Assay outcomes from PubChem BioAssay.
